Test results reported in ChEMBL document CHEMBL2390917, “Synthesis and biological evaluation of 2-(5-methyl-4-phenyl-2-oxopyrrolidin-1-yl)-acetamide stereoisomers as novel positive allosteric modulators of sigma-1 receptor” (Bioorg Med Chem, 2013).
pIC50: −log10 of the molar value. The source made the active and inactive calls. No cut-off for these calls is given here.

Legend:
[1] = target: Cannabinoid receptor 1 (Homo sapiens) (UniProt P21554); experiment: Binding affinity to human CB1 receptor at 10 uM by radioligand displacement assay relative to control
[2] = target: 5-hydroxytryptamine receptor 3A (Homo sapiens) (UniProt P46098); experiment: Binding affinity to human 5-HT3 receptor at 10 uM by radioligand displacement assay relative to control
[3] = target: Delta-type opioid receptor (Homo sapiens) (UniProt P41143); experiment: Binding affinity to delta opioid receptor (unknown origin) at 10 uM by radioligand displacement assay relative to control
[4] = target: T1, Sigma non-opioid intracellular receptor 1 (Homo sapiens, UniProt Q99720); experiment: Displacement of [3H]1,3-di(2-tolyl)guanidine from sigma 1 receptor in human Jurkat cells; format: cell-based
[5] = target: Galanin receptor type 1 (Homo sapiens) (UniProt P47211); experiment: Binding affinity to human GAL1 receptor at 10 uM by radioligand displacement assay relative to control
[6] = target: Calcitonin gene-related peptide type 1 receptor (Homo sapiens) (UniProt Q16602); experiment: Binding affinity to human CGRP receptor at 10 uM by radioligand displacement assay relative to control
Mus musculus [7] = experiment: Toxicity in ICR mouse assessed as effect on locomotor activity measured moved distance per 4 mins at 100 mg/kg, ip after 120 mins by open field test (reference value: 578 126 cm); format: organism-based; set-up: dose 100 mg/kg, route intraperitoneal; details: in vivo
Mus musculus [8] = experiment: Toxicity in ICR mouse assessed as effect on locomotor activity measured moved distance per 4 mins at 100 mg/kg, ip after 30 mins by open field test (reference value: 1124 121 cm); format: organism-based; set-up: dose 100 mg/kg, route intraperitoneal; details: in vivo
[9] = target: Neurotensin receptor type 1 (Homo sapiens) (UniProt P30989); experiment: Binding affinity to NTS1 receptor (unknown origin) at 10 uM by radioligand displacement assay relative to control
[10] = target: Adrenergic receptor alpha-1 (Homo sapiens) (UniProt P35348+P25100+P35368); experiment: Binding affinity to human adrenergic alpha1 receptor at 10 uM by radioligand displacement assay relative to control
[11] = target: Platelet-derived growth factor receptor (Homo sapiens) (UniProt P09619+P16234); experiment: Binding affinity to PDGF receptor (unknown origin) at 10 uM by radioligand displacement assay relative to control; format: protein-complex assay
Mus musculus [12] = experiment: Antiamnesic activity in ICR mouse scopolamine-induced memory impairment model assessed as increase in retention latency at 5 mg/kg, ip administered 60 mins prior to scopolamine challenge measured after 40 mins by passive avoidance test in presence of sigma-1 receptor anatagonist NE-100; format: functional, organism-based; set-up: dose 5 mg/kg
[13] = target: Type-2 angiotensin II receptor (Homo sapiens) (UniProt P50052); experiment: Binding affinity to human angiotensin AT2 receptor at 10 uM by radioligand displacement assay relative to control
Homo sapiens [14] = organism: Homo sapiens; experiment: Binding affinity to GABA-gated chloride channel (unknown origin) at 10 uM by radioligand displacement assay relative to control
Mus musculus [15] = experiment: Toxicity in ICR mouse assessed as effect on locomotor activity measured moved distance per 4 mins at 10 mg/kg, ip after 240 mins by open field test (reference value: 398 70 cm); format: organism-based; set-up: dose 10 mg/kg, route intraperitoneal; details: in vivo
[16] = target: T1, Sigma non-opioid intracellular receptor 1; experiment: Modulation of sigma 1 receptor (unknown origin) by radioligand displacement assay relative to control
Mus musculus [17] = experiment: Cognitive enhancing effect in ICR mouse assessed as increase in retention latency at 10 mg/kg, ip administered 60 mins prior to testing measured after 24 hrs by passive avoidance test relative to control; format: functional; details: route intraperitoneal
Mus musculus [18] = experiment: Toxicity in ICR mouse assessed as effect on locomotor activity measured moved distance per 4 mins at 100 mg/kg, ip after 60 mins by open field test (reference value: 623 136 cm); format: organism-based; set-up: dose 100 mg/kg, route intraperitoneal; details: in vivo
[19] = target: Endothelin-1 receptor (Homo sapiens) (UniProt P25101); experiment: Binding affinity to human ETA receptor at 10 uM by radioligand displacement assay relative to control
Mus musculus [20] = experiment: Toxicity in ICR mouse assessed as effect on locomotor activity measured moved distance per 4 mins at 1 mg/kg, ip after 240 mins by open field test (reference value: 398 70 cm); format: organism-based; set-up: dose 1 mg/kg, route intraperitoneal; details: in vivo
[21] = target: Alpha-2A adrenergic receptor (Homo sapiens) (UniProt P08913); experiment: Binding affinity to adrenergic alpha2 receptor (unknown origin) at 10 uM by radioligand displacement assay relative to control
Homo sapiens [22] = organism: Homo sapiens; experiment: Binding affinity to peripheral-type BZD receptor (unknown origin) at 10 uM by radioligand displacement assay relative to control
[23] = target: Cholecystokinin receptor type A (Homo sapiens) (UniProt P32238); experiment: Binding affinity to human CCK1 receptor at 10 uM by radioligand displacement assay relative to control
Mus musculus [24] = experiment: Toxicity in ICR mouse assessed as effect on locomotor activity measured moved distance per 4 mins at 100 mg/kg, ip after 180 mins by open field test (reference value: 436 125 cm); format: organism-based; set-up: dose 100 mg/kg, route intraperitoneal; details: in vivo
[25] = target: Muscarinic acetylcholine receptor M4 (Homo sapiens) (UniProt P08173); experiment: Binding affinity to human muscarinic M4 receptor at 10 uM by radioligand displacement assay relative to control
[26] = target: 5-hydroxytryptamine receptor 1A (Homo sapiens) (UniProt P08908); experiment: Binding affinity to human 5-HT1A receptor at 10 uM by radioligand displacement assay relative to control
[27] = target: Mu-type opioid receptor (Homo sapiens) (UniProt P35372); experiment: Binding affinity to mu opioid receptor (unknown origin) at 10 uM by radioligand displacement assay relative to control
Mus musculus [28] = experiment: Toxicity in ICR mouse assessed as effect on locomotor activity measured moved distance per 4 mins at 1 mg/kg, ip after 60 mins by open field test (reference value: 623 136 cm); format: organism-based; set-up: dose 1 mg/kg, route intraperitoneal; details: in vivo
[29] = target: Sigma non-opioid intracellular receptor 1 (Rattus norvegicus) (UniProt Q9R0C9); experiment: Positive allosteric modulation of Wistar rat sigma 1 receptor assessed as potentiation of PRE-084 effect on electrically-stimulated vas deferens contraction at 10 uM preincubated for 10 mins followed by PRE-084 addition
Summary of the method: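 Isolated rat vas deferens, proximal ~15 mm segments, in K-H buffer at 32 °C gassed […], with 1.0 g passive tension and a 60 min adaptation. Field-stimulated at 0.1 Hz, 1 ms, 50 V. Cumulative PRE-084 (1–100 µM) was given, then washout and a 30 min rest. Test compound 10 µM was added for 10 min before cumulative PRE-084. Response is % increase over baseline amplitude; n=6, mean ± SEM, paired t-test.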

[30] = target: Somatostatin receptor type 1 (Homo sapiens) (UniProt P30872); experiment: Binding affinity to Somatostatin receptor type 1 (unknown origin) at 10 uM by radioligand displacement assay relative to control
[31] = target: Adenosine receptor A1 (Homo sapiens) (UniProt P30542); experiment: Binding affinity to human adenosine A1 receptor at 10 uM by radioligand displacement assay relative to control
Homo sapiens [32] = organism: Homo sapiens; experiment: Binding affinity to bombesin receptor (unknown origin) at 10 uM by radioligand displacement assay relative to control
[33] = target: D(2) dopamine receptor (Homo sapiens) (UniProt P14416); experiment: Binding affinity to human dopamine D2S receptor at 10 uM by radioligand displacement assay relative to control
Chain of D(2) dopamine receptor (Homo sapiens) (P14416 whole entry): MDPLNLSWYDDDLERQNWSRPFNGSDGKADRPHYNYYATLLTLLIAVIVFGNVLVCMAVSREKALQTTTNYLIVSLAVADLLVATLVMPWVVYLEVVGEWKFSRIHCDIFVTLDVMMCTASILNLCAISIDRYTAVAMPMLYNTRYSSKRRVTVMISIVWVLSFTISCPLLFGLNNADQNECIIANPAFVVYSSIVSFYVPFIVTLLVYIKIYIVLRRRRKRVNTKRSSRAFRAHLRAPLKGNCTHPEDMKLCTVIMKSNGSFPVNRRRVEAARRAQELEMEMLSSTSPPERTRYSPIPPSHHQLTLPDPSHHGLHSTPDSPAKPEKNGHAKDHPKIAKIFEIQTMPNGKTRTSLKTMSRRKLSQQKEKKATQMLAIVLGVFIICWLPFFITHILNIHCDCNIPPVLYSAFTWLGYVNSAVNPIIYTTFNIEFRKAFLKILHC

T1 sequence (Q99720 whole entry): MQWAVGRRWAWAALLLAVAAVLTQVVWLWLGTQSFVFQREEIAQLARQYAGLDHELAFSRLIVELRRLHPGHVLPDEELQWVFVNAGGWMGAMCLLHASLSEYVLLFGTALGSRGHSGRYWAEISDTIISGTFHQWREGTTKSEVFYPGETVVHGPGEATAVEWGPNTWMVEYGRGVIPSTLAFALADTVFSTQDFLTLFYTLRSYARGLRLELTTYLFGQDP
Chain of 5-hydroxytryptamine receptor 1A (Homo sapiens) (P08908 whole entry): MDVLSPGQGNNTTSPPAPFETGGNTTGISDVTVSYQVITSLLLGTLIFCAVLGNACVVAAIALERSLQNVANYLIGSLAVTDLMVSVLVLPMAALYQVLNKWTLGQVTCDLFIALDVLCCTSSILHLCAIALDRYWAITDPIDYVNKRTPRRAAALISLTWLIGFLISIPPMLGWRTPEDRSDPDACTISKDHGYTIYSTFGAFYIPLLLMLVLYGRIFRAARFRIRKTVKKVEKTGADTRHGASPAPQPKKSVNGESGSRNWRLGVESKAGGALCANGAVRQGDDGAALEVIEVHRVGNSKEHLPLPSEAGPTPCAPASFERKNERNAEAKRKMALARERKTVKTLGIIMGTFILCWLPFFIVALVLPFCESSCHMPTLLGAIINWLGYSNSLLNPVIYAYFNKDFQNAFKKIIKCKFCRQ
Chain of Muscarinic acetylcholine receptor M4 (Homo sapiens) (P08173 whole entry): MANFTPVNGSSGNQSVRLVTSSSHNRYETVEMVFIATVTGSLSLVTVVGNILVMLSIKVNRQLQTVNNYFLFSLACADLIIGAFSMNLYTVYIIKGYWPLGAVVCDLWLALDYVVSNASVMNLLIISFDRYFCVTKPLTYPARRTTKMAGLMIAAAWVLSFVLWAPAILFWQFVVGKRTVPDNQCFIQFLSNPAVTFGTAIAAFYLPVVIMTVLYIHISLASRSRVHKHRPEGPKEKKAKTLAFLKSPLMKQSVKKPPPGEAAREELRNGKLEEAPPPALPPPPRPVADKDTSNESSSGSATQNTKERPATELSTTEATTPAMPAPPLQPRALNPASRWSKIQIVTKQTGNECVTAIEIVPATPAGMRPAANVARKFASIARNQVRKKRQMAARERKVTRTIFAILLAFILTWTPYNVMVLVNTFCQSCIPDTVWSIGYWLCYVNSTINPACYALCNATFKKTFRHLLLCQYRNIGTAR
Chain of Endothelin-1 receptor (Homo sapiens) (P25101 whole entry): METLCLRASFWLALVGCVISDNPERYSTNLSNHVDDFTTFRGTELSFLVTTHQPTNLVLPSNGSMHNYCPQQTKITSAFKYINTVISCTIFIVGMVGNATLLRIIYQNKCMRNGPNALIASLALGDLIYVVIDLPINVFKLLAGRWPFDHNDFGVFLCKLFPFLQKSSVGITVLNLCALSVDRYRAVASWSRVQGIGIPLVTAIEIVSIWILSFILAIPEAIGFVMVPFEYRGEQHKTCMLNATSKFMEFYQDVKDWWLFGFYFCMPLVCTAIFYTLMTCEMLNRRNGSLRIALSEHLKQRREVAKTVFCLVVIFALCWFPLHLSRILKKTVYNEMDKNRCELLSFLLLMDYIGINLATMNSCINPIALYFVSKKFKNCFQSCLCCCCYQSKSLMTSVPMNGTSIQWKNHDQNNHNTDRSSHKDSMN
Chain of Galanin receptor type 1 (Homo sapiens) (P47211 whole entry): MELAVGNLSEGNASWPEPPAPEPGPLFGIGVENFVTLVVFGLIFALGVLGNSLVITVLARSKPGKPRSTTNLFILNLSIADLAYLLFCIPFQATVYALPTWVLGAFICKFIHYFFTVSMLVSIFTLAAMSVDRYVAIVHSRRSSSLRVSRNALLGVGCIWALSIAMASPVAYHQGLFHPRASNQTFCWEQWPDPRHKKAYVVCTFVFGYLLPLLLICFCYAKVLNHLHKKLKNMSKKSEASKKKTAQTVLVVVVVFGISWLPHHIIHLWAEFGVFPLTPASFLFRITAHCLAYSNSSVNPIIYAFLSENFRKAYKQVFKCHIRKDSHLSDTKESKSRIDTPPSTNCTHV
Chain of Sigma non-opioid intracellular receptor 1 (Rattus norvegicus) (Q9R0C9 whole entry): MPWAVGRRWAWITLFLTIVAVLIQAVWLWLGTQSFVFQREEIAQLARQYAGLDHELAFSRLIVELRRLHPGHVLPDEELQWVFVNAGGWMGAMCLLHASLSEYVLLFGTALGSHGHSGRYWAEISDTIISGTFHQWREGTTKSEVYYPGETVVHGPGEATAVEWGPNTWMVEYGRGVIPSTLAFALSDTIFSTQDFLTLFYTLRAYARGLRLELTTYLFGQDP
Chain of Alpha-2A adrenergic receptor (Homo sapiens) (P08913 whole entry): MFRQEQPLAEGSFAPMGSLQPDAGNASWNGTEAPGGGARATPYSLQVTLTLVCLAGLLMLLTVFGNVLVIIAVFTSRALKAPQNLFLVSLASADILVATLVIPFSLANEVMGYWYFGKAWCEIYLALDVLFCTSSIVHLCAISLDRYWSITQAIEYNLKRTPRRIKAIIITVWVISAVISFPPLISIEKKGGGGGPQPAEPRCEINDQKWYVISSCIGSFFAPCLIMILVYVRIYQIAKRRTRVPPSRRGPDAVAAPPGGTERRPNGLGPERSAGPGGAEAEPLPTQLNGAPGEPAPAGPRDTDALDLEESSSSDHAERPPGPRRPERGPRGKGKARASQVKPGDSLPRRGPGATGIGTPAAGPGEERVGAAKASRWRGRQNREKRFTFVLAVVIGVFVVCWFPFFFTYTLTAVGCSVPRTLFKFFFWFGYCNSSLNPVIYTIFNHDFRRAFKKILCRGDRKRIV
Chain of Delta-type opioid receptor (Homo sapiens) (P41143 whole entry): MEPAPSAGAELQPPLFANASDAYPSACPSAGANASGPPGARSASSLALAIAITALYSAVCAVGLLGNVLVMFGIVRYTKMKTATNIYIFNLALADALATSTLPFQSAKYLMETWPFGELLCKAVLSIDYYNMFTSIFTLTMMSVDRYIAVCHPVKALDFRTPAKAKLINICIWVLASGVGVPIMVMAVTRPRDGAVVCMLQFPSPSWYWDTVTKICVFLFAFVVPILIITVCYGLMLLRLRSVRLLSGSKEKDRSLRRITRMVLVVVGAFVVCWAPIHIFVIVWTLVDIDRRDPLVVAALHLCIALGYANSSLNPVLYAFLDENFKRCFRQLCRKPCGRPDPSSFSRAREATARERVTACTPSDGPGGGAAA
Chain of 5-hydroxytryptamine receptor 3A (Homo sapiens) (P46098 whole entry): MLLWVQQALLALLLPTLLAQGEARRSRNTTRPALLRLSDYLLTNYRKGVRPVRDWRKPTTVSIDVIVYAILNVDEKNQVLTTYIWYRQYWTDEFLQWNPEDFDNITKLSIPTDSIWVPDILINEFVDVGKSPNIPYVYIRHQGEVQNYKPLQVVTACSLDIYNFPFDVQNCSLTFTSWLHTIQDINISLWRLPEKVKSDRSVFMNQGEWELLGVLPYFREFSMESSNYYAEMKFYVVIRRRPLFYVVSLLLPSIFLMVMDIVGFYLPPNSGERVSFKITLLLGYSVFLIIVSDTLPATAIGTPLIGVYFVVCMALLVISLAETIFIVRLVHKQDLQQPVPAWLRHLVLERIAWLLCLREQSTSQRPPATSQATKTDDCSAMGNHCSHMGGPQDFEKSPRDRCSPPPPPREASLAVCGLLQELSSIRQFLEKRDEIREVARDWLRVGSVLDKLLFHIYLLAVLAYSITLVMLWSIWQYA
Chain of Adenosine receptor A1 (Homo sapiens) (P30542 whole entry): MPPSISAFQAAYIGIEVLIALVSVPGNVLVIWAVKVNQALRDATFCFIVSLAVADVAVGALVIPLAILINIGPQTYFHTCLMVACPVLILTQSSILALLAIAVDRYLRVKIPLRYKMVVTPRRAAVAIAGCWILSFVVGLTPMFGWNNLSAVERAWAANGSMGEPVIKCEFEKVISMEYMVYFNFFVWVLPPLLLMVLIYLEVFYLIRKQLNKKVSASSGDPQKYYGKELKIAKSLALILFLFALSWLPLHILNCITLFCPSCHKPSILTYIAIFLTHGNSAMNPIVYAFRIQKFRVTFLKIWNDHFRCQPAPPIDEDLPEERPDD
Chain of Type-2 angiotensin II receptor (Homo sapiens) (P50052 whole entry): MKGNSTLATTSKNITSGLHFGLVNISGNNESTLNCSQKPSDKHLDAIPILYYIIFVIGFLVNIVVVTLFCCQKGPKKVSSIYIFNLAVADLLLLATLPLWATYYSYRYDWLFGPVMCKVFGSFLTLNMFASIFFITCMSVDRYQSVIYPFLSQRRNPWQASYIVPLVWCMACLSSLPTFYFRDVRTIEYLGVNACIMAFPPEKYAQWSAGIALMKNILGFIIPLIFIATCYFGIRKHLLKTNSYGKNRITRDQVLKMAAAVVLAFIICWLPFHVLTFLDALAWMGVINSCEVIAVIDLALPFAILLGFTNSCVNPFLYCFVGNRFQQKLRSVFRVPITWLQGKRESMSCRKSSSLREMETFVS

C[C@H]1[C@@H](c2ccccc2)CC(=O)N1CC(N)=O
inhibition [1]: -3%
inhibition [2]: -1%
inhibition [3]: -4%
pIC50 [4]: 7.37
inhibition [5]: -2%
inhibition [6]: 1%
Activity (Mus musculus [7]): 470 cm
Activity (Mus musculus [8]): 1076 cm
inhibition [9]: -3%
inhibition [10]: -5%
inhibition [11]: -6%
Activity (Mus musculus [12]): inactive
inhibition [13]: -5%
inhibition (Homo sapiens [14]): -3%
Activity (Mus musculus [15]): 359 cm
Activity [16]: > 20%
Activity (Mus musculus [17]): 211%
Activity (Mus musculus [18]): 648 cm
inhibition [19]: -2%
Activity (Mus musculus [20]): 626 cm
inhibition [21]: -4%
inhibition (Homo sapiens [22]): 3%
inhibition [23]: 9%
Activity (Mus musculus [24]): 450 cm
inhibition [25]: -3%
inhibition [26]: -4%
inhibition [27]: -7%
Activity (Mus musculus [28]): 871 cm
Activity [29]: Active
inhibition [30]: -5%
inhibition [31]: 2%
inhibition (Homo sapiens [32]): -5%
inhibition [33]: 5%
